# Results reported in ChEMBL document CHEMBL1212828, “Synthesis and biological evaluation of novel pyrazole compounds” (Bioorg Med Chem, 2010).
# Active and inactive are the calls of the source. The rule behind the calls is not given here.
# Experiments:
# [1] = target: T1, Prostaglandin G/H synthase 1 (Ovis aries) (UniProt P05979); experiment: Inhibition of ovine COX1 at 100 uM
# T1 sequence (whole entry): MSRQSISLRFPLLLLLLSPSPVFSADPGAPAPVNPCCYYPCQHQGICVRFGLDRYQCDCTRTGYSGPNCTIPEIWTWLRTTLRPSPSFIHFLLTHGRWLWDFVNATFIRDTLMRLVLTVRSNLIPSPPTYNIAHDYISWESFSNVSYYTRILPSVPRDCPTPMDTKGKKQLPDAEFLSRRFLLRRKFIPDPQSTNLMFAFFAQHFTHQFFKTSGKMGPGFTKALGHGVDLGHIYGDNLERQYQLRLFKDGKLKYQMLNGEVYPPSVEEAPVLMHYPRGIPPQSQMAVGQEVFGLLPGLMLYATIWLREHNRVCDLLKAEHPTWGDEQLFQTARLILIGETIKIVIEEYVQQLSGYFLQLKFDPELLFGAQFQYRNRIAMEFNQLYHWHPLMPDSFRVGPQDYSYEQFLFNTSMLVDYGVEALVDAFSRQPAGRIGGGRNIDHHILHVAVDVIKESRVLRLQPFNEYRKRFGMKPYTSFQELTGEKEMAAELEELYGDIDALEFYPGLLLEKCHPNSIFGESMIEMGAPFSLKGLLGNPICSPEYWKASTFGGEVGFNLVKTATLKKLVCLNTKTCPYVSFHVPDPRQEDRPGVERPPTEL
# Summary of the method: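 Screening kit with ovine COX-1 and human recombinant COX-2, run per manufacturer's protocol; percent inhibition of prostaglandin production measured for each isoform.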
# THP-1 [2] = experiment: Antiinflammatory activity in human THP1 cells assessed as reduction in LPS and IFN-gamma-induced MCP level after 24 hrs; type: functional, cell-based
# Summary of the method: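 THP-1 cells (5 × 10^5 cells/mL, DMEM-F12 with 5% FBS) pretreated 15 min with compound or DMSO vehicle, then stimulated with 0.5 µg/mL LPS plus 150 U/mL IFN-γ. After 24 h, MCP-1 in cell-free medium measured by ELISA. IC50 estimated from concentration–response; randomized block ANOVA.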
# THP-1 [3] = experiment: Neuroprotective activity against LPS and IFN-gamma-stimulated neurotoxin production in human THP1 cell assessed as inhibition of THP1 cell secretion-induced toxicity to human SH-SY5Y cells after 72 hrs by MTT assay; type: functional, cell-based; conditions: for IC50: THP-1, 72 h
# Summary of the method: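 THP-1 cells pretreated 15 min with compound, then stimulated with LPS (0.5 µg/mL) plus IFN-γ (150 U/mL) for 24 h. Cell-free supernatant transferred to SH-SY5Y cells plated 24 h earlier (2 × 10^5 cells/mL). After 72 h, SH-SY5Y viability read by MTT (0.5 mg/mL, 1 h, 37 °C, OD570) or by LDH release (OD490, relative to Triton X-100 lysis). IC50 estimated.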
# SH-SY5Y = experiment: Neuroprotective activity in human SH-SY5Y cells; type: functional, cell-based
# Summary of the method: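 SH-SY5Y cells seeded at 2 × 10^5/mL in DMEM-F12 with 5% FBS; after 24 h medium replaced by supernatant of THP-1 cells stimulated 24 h with LPS + IFN-γ, or by medium containing 250 µM H2O2, with compound added at transfer. Cell death measured by LDH assay 72 h later; five independent experiments; randomized block ANOVA.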
# Rattus norvegicus [4] = experiment: Antiinflammatory activity in Wistar albino rat assessed as inhibition of formalin-induced paw edema at 20 mg/kg, po administered 1 hr prior to formalin challenge measured after 1 hr relative to control; type: functional
# Summary of the method: (§1)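 Male Wistar rats, 180–200 g, groups of five; single oral dose 1 h before 2% formalin (0.1 mL) into subplantar left hind paw under light ether anaesthesia. Paw volume read by water plethysmometer at baseline and 1, 2, 3, 4 h; % inhibition = control (Vt−Vo) minus treated (Vt−Vo), over control, ×100. Means ± SEM; ANOVA with Student–Newman–Keuls.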
# Rattus norvegicus [5] = experiment: Antiinflammatory activity in Wistar albino rat assessed as inhibition of formalin-induced paw edema at 20 mg/kg, po administered 1 hr prior to formalin challenge measured after 2 hrs relative to control; type: functional; summary of the method: as §1
# Rattus norvegicus [6] = experiment: Antiinflammatory activity in Wistar albino rat assessed as inhibition of formalin-induced paw edema at 20 mg/kg, po administered 1 hr prior to formalin challenge measured after 4 hrs relative to control; type: functional; summary of the method: as §1
# Rattus norvegicus [7] = experiment: Antiinflammatory activity in Wistar albino rat sub-acute inflammatory model assessed as inhibition of formalin-induced paw edema at 20 mg/kg, po administered 1 hr prior to formalin challenge measured on day 1 relative to control; type: functional
# Summary of the method: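 Male Wistar rats, 180–200 g, five per group, dosed orally 20 mg/kg daily for 7 consecutive days. Formalin (2%, 0.1 mL) injected subplantar into left hind paw under light ether 1 h after dosing, repeated on day 3. Paw volume measured plethysmographically on days 1 and 8; inhibition expressed relative to untreated controls.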
# Rattus norvegicus [8] = experiment: Antiinflammatory activity in po dosed Wistar albino rat assessed as inhibition of formalin-induced paw edema after 3 hrs relative to control; type: functional
# Rattus norvegicus [9] = experiment: Toxicity in Wistar albino rat assessed as ulcerogenic activity at 300 mg/kg, po qd for 3 days; type: organism-based; parameters: dose 300 mg/kg, route oral; conditions: in vivo, 72 h
# Summary of the method: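 Rats in groups of five, fasted 12 h with water ad libitum; oral dosing in two equal portions at 0 and 12 h for three days, 300 mg/kg per day; control given 1% gum acacia. Killed 6 h after last dose; stomach opened along greater curvature, saline-washed, inspected under 3× lens for hyperemia, hemorrhage, erosion or ulcer.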
# THP-1 [10] = experiment: Cytotoxicity against human THP1 cells assessed as reduction in cell viability; type: cell-based
# Summary of the method: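 THP-1 cells in DMEM-F12 with 5% FBS, 24-well plates, pretreated 15 min with compound or DMSO vehicle, then stimulated with LPS 0.5 µg/mL plus IFN-γ 150 U/mL for 24 h. Death read as supernatant LDH (iodonitrotetrazolium formazan, 490 nm, fraction of Triton X-100 lysate); survival by MTT; MCP-1 by ELISA. Concentration effects by randomized block ANOVA; 8–11 independent experiments.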
Structure (SMILES),inhibition [1] [%],"IC50 (THP-1 [2]; Homo sapiens, THP-1, 24 h, read-out: IC50) [µM]",IC50 (THP-1 [3]) [µM],Activity (SH-SY5Y),inhibition in vivo at 20 mg/kg (Rattus norvegicus [4]) [%],inhibition in vivo at 20 mg/kg (Rattus norvegicus [5]) [%],inhibition in vivo at 20 mg/kg (Rattus norvegicus [6]) [%],inhibition in vivo at 20 mg/kg (Rattus norvegicus [7]) [%],ED50 (Rattus norvegicus [8]) [mg/kg],Activity (Rattus norvegicus [9]) [%],EC50 (THP-1 [10]) [µM],IC50 (THP-1 [2]) [µM],Activity (THP-1 [3])
CC(NC(=O)C(=O)Nc1c(C#N)cnn1-c1ccccc1)c1ccccc1 (stereo not drawn),24.5,150,6,inactive,50,27,50,39,19.6,10,500,–,–
N#Cc1cnn(-c2ccccc2)c1NC(=O)C(=O)Nc1c(C#N)cnn1-c1ccccc1,11.2,–,10,Active,44,41,58,43,17.5,0,100,250,Dose-dependent effect
